Data taken from ChEMBL document CHEMBL4390645, “Novel prenyloxy chalcones as potential leishmanicidal and trypanocidal agents: Design, synthesis and evaluation” (Eur J Med Chem, 2019).
Values belong to the molecule of their own block, whether it stands above or below them. Calls of active or inactive are those of the source. The calls are words filed in the database; no cut-off is given here.

How the values were obtained:
Leishmania major = assay: Antileishmanial activity against Leishmania major amastigotes; assay type: functional, organism-based
Leishmania donovani = assay: Antileishmanial activity against Leishmania donovani amastigotes; assay type: functional, organism-based
Leishmania mexicana [1] = assay: Antileishmanial activity against Leishmania mexicana MNYC-BZ/62/M379 promastigotes assessed as metabolic inhibition at 10 ug/ml after 24 hrs by MTT assay relative to control; assay type: functional; conditions: MNYC-BZ/62/M379, 24 h
Method in brief: (§1)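 Stationary-phase (7-day) metacyclic promastigotes, 5 x 10^5 per well in 100 µL RPMI 1640 with 10% heat-inactivated FBS and penicillin-streptomycin. Compounds from 10 mg/mL DMSO stock, diluted in PBS. Screen at 10 µg/mL in triplicate; actives serially diluted from 20 µg/mL. 27°C, dark, 24 h, then MTT 24 h. SDS/HCl solubilization, A570 vs blank. IC50 by Probit. Amphotericin B reference.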

Trypanosoma cruzi [2] = assay: Antitrypanosomal activity against Trypanosoma cruzi MHOM/MX/1994/INC5 epimastigotes assessed as metabolic inhibition at 10 ug/ml after 24 hrs by MTT assay relative to control; assay type: functional; conditions: MHOM/MX/1994/INC5, 24 h
Trypanosoma cruzi [3] = assay: Antitrypanosomal activity against Trypanosoma cruzi MHOM/MX/1994/INC5 epimastigotes assessed as growth inhibition measured after 24 hrs by MTT assay; assay type: functional, organism-based; conditions: MHOM/MX/1994/INC5, 24 h
[4] = Cytotoxicity against mouse J774.A1 cells assessed as reduction in cell viability measured after 20 hrs by MTT assay; assay type: cell-based
Method in brief: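 J774A.1 macrophages, 5x10^4/well, preincubated 24 h at 37 °C, 5% CO2. Compounds at several concentrations in triplicate for 20 h, untreated cells as control. MTT added for 4 h, then 10% SDS/0.01N HCl, absorbance read. CC50 by Probit concentration-response.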

[5] = Selectivity index, ratio of CC50 for mouse J774.A1 cells to IC50 for antitrypanosomal activity against Trypanosoma cruzi MHOM/MX/1994/INC5 epimastigotes; assay type: toxicity; conditions: read-out: Ratio CC50/IC50
Method in brief: (§2)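 SI = CC50 (J774A.1, 20 h MTT) divided by parasite IC50 (24 h MTT), both Probit-derived.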

Leishmania mexicana [6] = assay: Antileishmanial activity against Leishmania mexicana MNYC-BZ/62/M379 promastigotes assessed as growth inhibition measured after 24 hrs by MTT assay; assay type: functional, organism-based; conditions: MNYC-BZ/62/M379, 24 h; method in brief: as §1
[7] = Selectivity index, ratio of CC50 for mouse J774.A1 cells to IC50 for antileishmanial activity against Leishmania mexicana MNYC-BZ/62/M379 promastigotes; assay type: toxicity; conditions: read-out: Ratio CC50/IC50; method in brief: as §2
Leishmania mexicana [8] = assay: Antileishmanial activity against Leishmania mexicana MNYC-BZ/62/M379 promastigotes assessed as metabolic inhibition at 0.5 ug/ml after 24 hrs by MTT assay relative to control; assay type: functional; conditions: MNYC-BZ/62/M379, 24 h
Leishmania mexicana [9] = assay: Induction of morphological changes in Leishmania mexicana MNYC-BZ/62/M379 promastigotes assessed as decrease in cell density at 1.25 to 20 ug/ml measured after 24 hrs by giemsa staining using light microscopic method; assay type: functional, organism-based
Method in brief: (§3)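 Parasites exposed 24 h to a range of compound concentrations, Giemsa-stained, examined by light microscopy at 100x for morphology and cell density.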

Leishmania mexicana [10] = assay: Induction of morphological changes in Leishmania mexicana MNYC-BZ/62/M379 promastigotes assessed as rounded cells at 3 multiples of IC50 concentration and measured after 24 hrs by giemsa staining using light microscopic method; assay type: functional, organism-based
Leishmania mexicana [11] = assay: Induction of morphological changes in Leishmania mexicana MNYC-BZ/62/M379 promastigotes assessed as cell death at 3 multiples of IC50 concentration and measured after 24 hrs by giemsa staining using light microscopic method; assay type: functional, organism-based
Leishmania mexicana [12] = assay: Induction of morphological changes in Leishmania mexicana MNYC-BZ/62/M379 promastigotes assessed as decrease in flagella length at 3 multiples of IC50 concentration and measured after 24 hrs by giemsa staining using light microscopic method; assay type: functional, organism-based
Trypanosoma cruzi [13] = assay: Induction of morphological changes in Trypanosoma cruzi MHOM/MX/1994/INC5 epimastigotes assessed as decrease in cell density measured after 24 hrs by giemsa staining using light microscopic method; assay type: functional, organism-based; method in brief: as §3

IC50 (Leishmania major): 1.4 to 88.8 µM
IC50 (Leishmania donovani): 1.4 to 88.8 µM
Compound: CC(C)=CCOc1cccc(/C=C/C(=O)c2ccccc2)c1

IC50 (Leishmania major): 1.4 to 88.8 µM
IC50 (Leishmania donovani): 1.4 to 88.8 µM
Compound: CC(C)=CCC/C(C)=C/COc1ccccc1/C=C/C(=O)c1ccccc1

Compound: COc1cc(/C=C/C(=O)c2ccc(O)cc2)ccc1OCC=C(C)C
inhibition at 10 µg/mL (Leishmania mexicana [1]): 17.7%
inhibition at 10 µg/mL (Trypanosoma cruzi [2]): 23.8%

Compound: COc1cc(/C=C/C(=O)c2ccc(O)cc2)ccc1OC/C=C(\C)CCC=C(C)C
inhibition at 10 µg/mL (Leishmania mexicana [1]): 17.6%
inhibition at 10 µg/mL (Trypanosoma cruzi [2]): 20.4%

IC50 (Trypanosoma cruzi [3]): 8.7 µM
Compound: CC1CS(=O)(=O)CCN1/N=C/c1ccc([N+](=O)[O-])o1 (stereo not drawn) [NIFURTIMOX]
CC50 at 20 h [4]: 201 µM
selectivity ratio [5]: 23.1

IC50 (Trypanosoma cruzi [3]): 17.8 µM
Compound: COc1cc(C(=O)/C=C/c2cc(OC)c(OC)c(OC)c2)ccc1OCC=C(C)C
inhibition at 10 µg/mL (Leishmania mexicana [1]): 59.1%
inhibition at 10 µg/mL (Trypanosoma cruzi [2]): 80.3%
IC50 (Leishmania mexicana [6]): 20.7 µM
CC50 at 20 h [4]: 25.6 µM
selectivity ratio [7]: 1.24
selectivity ratio [5]: 1.43

Compound: COc1ccc(/C=C/C(=O)c2ccc(OCC=C(C)C)c(OC)c2)cc1
inhibition at 10 µg/mL (Leishmania mexicana [1]): 1%
inhibition at 10 µg/mL (Trypanosoma cruzi [2]): 7.9%

Compound: COc1ccc(/C=C/C(=O)c2ccc(OC/C=C(\C)CCC=C(C)C)c(OC)c2)cc1OC
inhibition at 10 µg/mL (Leishmania mexicana [1]): 27.3%
inhibition at 10 µg/mL (Trypanosoma cruzi [2]): 28.3%

IC50 (Leishmania major): 1.4 to 88.8 µM
IC50 (Leishmania donovani): 1.4 to 88.8 µM
Compound: COc1ccc(/C=C/C(=O)c2ccc(OC/C=C(\C)CCC=C(C)C)cc2)cc1

IC50 (Leishmania major): 1.4 to 88.8 µM
IC50 (Leishmania donovani): 1.4 to 88.8 µM
Compound: CC(C)=CCC/C(C)=C/CC/C(C)=C/COc1ccccc1/C=C/C(=O)c1ccccc1

IC50 (Leishmania major): 1.4 to 88.8 µM
IC50 (Leishmania donovani): 1.4 to 88.8 µM
Compound: CC(C)=CCC/C(C)=C/CC/C(C)=C/COc1cccc(/C=C/C(=O)c2ccccc2)c1

Compound: COc1cc(/C=C/C(=O)c2cc(OC)c(OC)c(OC)c2)ccc1OC/C=C(\C)CCC=C(C)C
inhibition at 10 µg/mL (Leishmania mexicana [1]): 11.3%
inhibition at 10 µg/mL (Trypanosoma cruzi [2]): 31.6%

Compound: COc1cc(C(=O)/C=C/c2ccc(O)cc2)ccc1OCC=C(C)C
inhibition at 10 µg/mL (Leishmania mexicana [1]): 4.6%
inhibition at 10 µg/mL (Trypanosoma cruzi [2]): 16.3%

Compound: C[C@@H]1[C@H](O)[C@@H](C)/C=C/C=C/C=C/C=C/C=C/C=C/C=C/[C@H](O[C@@H]2O[C@H](C)[C@@H](O)[C@H](N)[C@@H]2O)C[C@@H]2O[C@](O)(C[C@@H](O)C[C@@H](O)[C@H](O)CC[C@@H](O)C[C@@H](O)CC(=O)O[C@H]1C)C[C@H](O)[C@H]2C(=O)O [AMPHOTERICIN B]
IC50 (Leishmania mexicana [6]): 0.28 µM
CC50 at 20 h [4]: 60.7 µM
selectivity ratio [7]: 216
inhibition at 0.5 µg/mL (Leishmania mexicana [8]): 99%

Compound: COc1ccc(C(=O)/C=C/c2ccc(OC/C=C(\C)CCC=C(C)C)c(OC)c2)cc1OC
inhibition at 10 µg/mL (Leishmania mexicana [1]): 13.5%
inhibition at 10 µg/mL (Trypanosoma cruzi [2]): 22%

IC50 (Leishmania major): 1.4 to 88.8 µM
IC50 (Leishmania donovani): 1.4 to 88.8 µM
Compound: CC(C)=CCC/C(C)=C/COc1cccc(/C=C/C(=O)c2ccccc2)c1

Compound: COc1ccc(/C=C/C(=O)c2ccc(OC/C=C(\C)CCC=C(C)C)c(OC)c2)cc1
inhibition at 10 µg/mL (Leishmania mexicana [1]): 0%
inhibition at 10 µg/mL (Trypanosoma cruzi [2]): -11.6%

Compound: COc1cc(C(=O)/C=C/c2ccc(O)cc2)ccc1OC/C=C(\C)CCC=C(C)C
inhibition at 10 µg/mL (Leishmania mexicana [1]): 4.9%
inhibition at 10 µg/mL (Trypanosoma cruzi [2]): -5.5%

Compound: COc1cc(C(=O)/C=C/c2cc(OC)c(OC)c(OC)c2)ccc1OC/C=C(\C)CCC=C(C)C
inhibition at 10 µg/mL (Leishmania mexicana [1]): 2.1%
inhibition at 10 µg/mL (Trypanosoma cruzi [2]): -0.8%

IC50 (Trypanosoma cruzi [3]): 30.4 µM
Compound: COc1cc(/C=C/C(=O)c2ccc(OC/C=C(\C)CCC=C(C)C)c(OC)c2)ccc1OC/C=C(\C)CCC=C(C)C
inhibition at 10 µg/mL (Leishmania mexicana [1]): 1%
inhibition at 10 µg/mL (Trypanosoma cruzi [2]): 45%
CC50 at 20 h [4]: 1020 µM
selectivity ratio [5]: 33.5

Compound: COc1ccc(C(=O)/C=C/c2ccc(OCC=C(C)C)c(OC)c2)cc1
inhibition at 10 µg/mL (Leishmania mexicana [1]): 25.5%
inhibition at 10 µg/mL (Trypanosoma cruzi [2]): 2.6%

IC50 (Trypanosoma cruzi [3]): 17.5 µM
Compound: COc1cc(/C=C/C(=O)c2cc(OC)c(OC)c(OC)c2)ccc1OCC=C(C)C
inhibition at 10 µg/mL (Leishmania mexicana [1]): 71.3%
inhibition at 10 µg/mL (Trypanosoma cruzi [2]): 84%
IC50 (Leishmania mexicana [6]): 16.2 µM
CC50 at 20 h [4]: 1310 µM
selectivity ratio [7]: 80.9
selectivity ratio [5]: 75.1
Activity (Leishmania mexicana [9]): Active
Activity (Leishmania mexicana [10]): Active
Activity (Leishmania mexicana [11]): Active
Activity (Leishmania mexicana [12]): Active
Activity (Trypanosoma cruzi [13]): Dose-dependent effect

IC50 (Leishmania major): 1.4 to 88.8 µM
IC50 (Leishmania donovani): 1.4 to 88.8 µM
Compound: CC(C)=CCOc1ccccc1/C=C/C(=O)c1ccccc1

IC50 (Trypanosoma cruzi [3]): 42.3 µM
Compound: O=C(Cn1ccnc1[N+](=O)[O-])NCc1ccccc1 [BENZNIDAZOLE]
inhibition at 10 µg/mL (Trypanosoma cruzi [2]): 77.4%
CC50 at 20 h [4]: 352 µM

Compound: COc1ccc(C(=O)/C=C/c2ccc(OCC=C(C)C)c(OC)c2)cc1OC
inhibition at 10 µg/mL (Leishmania mexicana [1]): 48.3%
inhibition at 10 µg/mL (Trypanosoma cruzi [2]): 11.8%
IC50 (Leishmania mexicana [6]): 31.8 µM
CC50 at 20 h [4]: 1750 µM
selectivity ratio [7]: 55.1

IC50 (Trypanosoma cruzi [3]): 30.1 µM
Compound: COc1cc(/C=C/C(=O)c2ccc(OC/C=C(\C)CCC=C(C)C)c(OC)c2)ccc1OCC=C(C)C
inhibition at 10 µg/mL (Leishmania mexicana [1]): -8%
inhibition at 10 µg/mL (Trypanosoma cruzi [2]): 43.9%
CC50 at 20 h [4]: 825 µM
selectivity ratio [5]: 27.4

Compound: COc1ccc(C(=O)/C=C/c2ccc(OC/C=C(\C)CCC=C(C)C)c(OC)c2)cc1
inhibition at 10 µg/mL (Leishmania mexicana [1]): 0.7%
inhibition at 10 µg/mL (Trypanosoma cruzi [2]): 13.7%

Compound: COc1cc(/C=C/C(=O)c2ccc(OCC=C(C)C)c(OC)c2)ccc1OCC=C(C)C
inhibition at 10 µg/mL (Leishmania mexicana [1]): 3.9%
inhibition at 10 µg/mL (Trypanosoma cruzi [2]): 20%

Compound: COc1cc(C(=O)/C=C/c2ccc(OC/C=C(\C)CCC=C(C)C)c(OC)c2)ccc1OCC=C(C)C
inhibition at 10 µg/mL (Leishmania mexicana [1]): -3.2%
inhibition at 10 µg/mL (Trypanosoma cruzi [2]): 33.2%

Compound: COc1ccc(/C=C/C(=O)c2ccc(OCC=C(C)C)c(OC)c2)cc1OC
inhibition at 10 µg/mL (Leishmania mexicana [1]): 15.6%
inhibition at 10 µg/mL (Trypanosoma cruzi [2]): 25.3%
